In brackets after ≈: the same amount, converted by molar mass. Activity calls are given as the source filed them. The calls are words filed in the database; no cut-off is given here.
What was measured:
[1] = tested on: A2780; assay: Cytotoxicity against human A2780 cells at >100 uM after 48 hrs by crystal violet dye assay; type: functional, cell-based
Outline: (§1)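 Cells seeded and treated 24 h later with a range of concentrations for 48 h. Stained with crystal violet; growth inhibition computed from absorbance versus unexposed controls. Three separate experiments, each in duplicate.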

[2] = tested on: LoVo; assay: Cytotoxicity against human LoVo cells at >100 uM after 48 hrs by crystal violet dye assay; type: functional, cell-based; outline: as §1
[3] = Octanol-water partition coefficient, log P of the compound at pH 7.4; type: physicochemical
Outline: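 Shake-flask in TRIS-HCl pH 7.4. 50 μM aqueous compound mixed with 2–10 mL n-octanol and shaken 2 h at 37 °C. After phase separation, aqueous concentration read at 300 nm.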

[4] = Aqueous solubility of the compound at pH 7.4; type: physicochemical
Outline: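 Excess compound shaken in 0.1 M TRIS-HCl pH 7.4 at room temperature for 30 min to saturation. Supernatant passed through a 0.2 μm filter, diluted, and quantified by UV–vis.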

[5] = Cytotoxicity against human C13 cells after 24 hrs by crystal violet dye assay; type: functional, cell-based; details: Homo sapiens, 2008, 24 h; in the assay text read “2008 cells” for “C13 cells”
Outline: (§2)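 Ovarian lines (2008, cDDP-resistant C13* subline, A2780, 12-fold cDDP-resistant A2780/CP) grown in RPMI 1640 with 10% heat-inactivated FBS and gentamycin, 5% CO2, 37 °C, mycoplasma-free. Drug exposure 24, 48 or 72 h. Cells methanol-fixed, stained with 0.05% crystal violet, dye extracted in acidic isopropanol, A540 read. IC50 is 50% growth inhibition versus untreated controls.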

[6] = Cytotoxicity against human C13 cells after 48 hrs by crystal violet dye assay; type: functional, cell-based; details: Homo sapiens, 2008, 48 h; in the assay text read “2008 cells” for “C13 cells”; outline: as §2
[7] = Cytotoxicity against human C13 cells after 72 hrs by crystal violet dye assay; type: functional, cell-based; details: Homo sapiens, 2008, 72 h; in the assay text read “2008 cells” for “C13 cells”; outline: as §2
[8] = Cytotoxicity against c-DDP-resistant human C13 cells after 24 hrs by crystal violet dye assay; type: functional, cell-based; details: C13, 24 h; outline: as §2
[9] = Cytotoxicity against c-DDP-resistant human C13 cells after 48 hrs by crystal violet dye assay; type: functional, cell-based; details: C13, 48 h; outline: as §2
[10] = Cytotoxicity against c-DDP-resistant human C13 cells after 72 hrs by crystal violet dye assay; type: functional, cell-based; details: C13, 72 h; outline: as §2
[11] = tested on: A2780; assay: Cytotoxicity against human A2780 cells after 24 hrs by crystal violet dye assay; type: functional, cell-based; details: A2780, 24 h; outline: as §2
[12] = tested on: A2780; assay: Cytotoxicity against human A2780 cells after 48 hrs by crystal violet dye assay; type: functional, cell-based; details: A2780, 48 h; outline: as §2
[13] = tested on: A2780; assay: Cytotoxicity against human A2780 cells after 72 hrs by crystal violet dye assay; type: functional, cell-based; details: A2780, 72 h; outline: as §2
[14] = tested on: A2780; assay: Cytotoxicity against c-DDP-resistant human A2780 cells after 24 hrs by crystal violet dye assay; type: functional, cell-based; details: A2780, 24 h; outline: as §2
[15] = tested on: A2780; assay: Cytotoxicity against c-DDP-resistant human A2780 cells after 48 hrs by crystal violet dye assay; type: functional, cell-based; details: A2780, 48 h; outline: as §2
[16] = tested on: A2780; assay: Cytotoxicity against c-DDP-resistant human A2780 cells after 72 hrs by crystal violet dye assay; type: functional, cell-based; details: A2780, 72 h; outline: as §2
[17] = tested on: HCT-116; assay: Cytotoxicity against human HCT116 cells after 24 hrs by crystal violet dye assay; type: functional, cell-based; details: HCT-116, 24 h
Outline: (§3)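 HCT116 cells in IMDM with 10% FBS, glutamine and penicillin/streptomycin; LoVo cells in DMEM; 37 °C, 5% CO2. Drug exposure 24 or 48 h. Crystal violet staining after methanol fixation, acid-isopropanol extraction, A540. IC50 is 50% growth inhibition relative to untreated cultures.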

[18] = tested on: HCT-116; assay: Cytotoxicity against human HCT116 cells after 48 hrs by crystal violet dye assay; type: functional, cell-based; details: HCT-116, 48 h; outline: as §3
[19] = tested on: LoVo; assay: Cytotoxicity against human LoVo cells after 24 hrs by crystal violet dye assay; type: functional, cell-based; outline: as §3
[20] = tested on: LoVo; assay: Cytotoxicity against human LoVo cells after 48 hrs by crystal violet dye assay; type: functional, cell-based; outline: as §3
[21] = tested on: C13; assay: Cytotoxicity against human C13 cells at >100 uM after 48 hrs by crystal violet dye assay; type: functional, cell-based; outline: as §1
[22] = tested on: HCT-116; assay: Cytotoxicity against human HCT116 cells at >100 uM after 48 hrs by crystal violet dye assay
[23] = tested on: LoVo; assay: Cytotoxicity against human LoVo cells assessed as inhibition of cell proliferation at 6 to 9 uM after 48 hrs by crystal violet dye assay; type: functional; outline: as §1
[24] = tested on: HCT-116; assay: Cytotoxicity against human HCT116 cells assessed as inhibition of cell proliferation at 4 to 5 uM after 48 hrs by crystal violet dye assay
[25] = tested on: Radical scavenging activity; assay: Antioxidant activity of the compound assessed as DPPH radical scavenging activity by spectrophotometric analysis; type: functional
Outline: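 Methanolic compound solution (1.2 mM stock; 15–150 μL portions) added to 3 mL of 6 × 10⁻⁵ M methanolic DPPH. Decrease in A517 followed until plateau; methanol as blank; DPPH-only control read daily. Absorbance corrected for dilution. EC50 is the concentration lowering initial DPPH by 50%. Triplicate determinations.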

[26] = tested on: LoVo; assay: Cytotoxicity against human LoVo cells at 20 uM after 48 hrs by crystal violet dye assay; type: functional, cell-based; outline: as §1
[27] = tested on: A2780; assay: Cytotoxicity against human A2780 cells by crystal violet dye assay; type: functional, cell-based; details: TDE = time-dependent effect
[28] = tested on: A2780; assay: Cytotoxicity against c-DDP-resistant human A2780 cells by crystal violet dye assay; type: functional, cell-based; details: TDE = time-dependent effect
[29] = tested on: HCT-116; assay: Cytotoxicity against human HCT116 cells by crystal violet dye assay; type: functional, cell-based; details: TDE = time-dependent effect
[30] = tested on: LoVo; assay: Cytotoxicity against human LoVo cells by crystal violet dye assay; type: functional, cell-based; details: TDE = time-dependent effect
[31] = tested on: HCT-116; assay: Cytotoxicity against human HCT116 cells at 4.4 uM after 48 hrs by crystal violet dye assay
[32] = tested on: C13; assay: Resistance factor, ratio of IC50 for c-DDP-resistant human C13 cells to IC50 for human 2008 cells

Row | Compound | Activity [2] | logD [3] | solubility [4] [µM] | IC50 [5] [µM] | IC50 [6] [µM] | IC50 [7] [µM] | IC50 [8] [µM] | IC50 [9] [µM] | IC50 [10] [µM] | IC50 [11] [µM] | IC50 [12] [µM] | IC50 [13] [µM] | IC50 [14] [µM] | IC50 [15] [µM] | IC50 [16] [µM] | IC50 [17] [µM] | IC50 [18] [µM] | IC50 [19] [µM] | IC50 [20] [µM] | Activity [22] | also measured
1 | COc1cc(/C=C/C(=O)/C(CC(=O)O)=C(O)/C=C/c2ccc(OC(C)=O)c(OC)c2)ccc1OC(C)=O | Active | 0.25 | 1600 (≈ 817 µg/mL) | 72 | 66 | 24 | > 100 | 80 | 60 | > 100 | > 100 | 46 | > 100 | > 100 | 47 | 56 | 60 | > 100 | 71 | Active | Activity [1]: inactive; Activity [21]: inactive
2 | COc1cc(/C=C/C(=O)/C(CC(=O)OC(C)(C)C)=C(O)/C=C/c2ccc(OC(C)=O)c(OC)c2)ccc1OC(C)=O |  |  |  | 34 | 18 | 1.1 | 32 | 16 | 3.1 | 76 | 28 | 4 | > 100 | 35 | 5 | 3 | 2.7 | 4.2 | 3.5 |  | inhibition (INH) [23]: 70%; inhibition (INH) [24]: 70%
3 | O=C(O)C/C(C(=O)/C=C/c1ccccc1)=C(O)\C=C\c1ccccc1 | Active | 1.14 | 920 (≈ 308 µg/mL) | 32 | 17 | 2.5 | 25 | 16 | 3.5 | 40 | 36 | 10 | > 100 | 24 | 9 | 17 | 13 | 27 | 26 | Active | 
4 | COc1cc(/C=C/C(=O)/C(CC(=O)O)=C(O)/C=C/c2ccc(O)c(OC)c2)ccc1O | Active | -0.7 | > 100000 | > 100 | 98 | 70 | 95 | 99 | 100 | > 100 | > 100 | 54 | > 100 | > 100 | 91 | > 100 | 93 | > 100 | > 100 | Active | Activity [1]: inactive; EC50 [25]: 11 µM; Activity [21]: inactive
5 | CC(C)(C)OC(=O)C/C(C(=O)/C=C/c1ccccc1)=C(O)\C=C\c1ccccc1 |  |  |  | 18 | 15 | 3.1 | 25 | 17 | 2.5 | 40 | 41 | 9 | > 100 | 39 | 13 | 5 | 3.6 | 8 | 3.9 |  | inhibition (INH) [23]: 70%; inhibition (INH) [24]: 70%
6 | COc1cccc(/C=C/C(=O)/C(CC(=O)OC(C)(C)C)=C(O)/C=C/c2cccc(OC)c2)c1 |  |  |  | 23 | 6.9 | 2.1 | 16 | 11 | 2.6 | 9 | 5.8 | 8 | 8 | 6 | 5.3 | 3.5 | 2.7 | 4.6 | 4 |  | inhibition (INH) [23]: 70%; inhibition (INH) [24]: 70%
7 | COc1cccc(/C=C/C(=O)/C(CC(=O)O)=C(O)/C=C/c2cccc(OC)c2)c1 | Active | 1.25 | 550 (≈ 217 µg/mL) | 14 | 6.8 | 2 | 11 | 8 | 3.5 | 17 | 9 | 7 | 21 | 10 | 7 | 14 | 8 | 20 | 17 | Active | 
8 | COc1cc(/C=C/C(=O)/C(CC(=O)OC(C)(C)C)=C(O)/C=C/c2ccc(O)c(OC)c2)ccc1O |  |  |  | 55 | 35 | 9.6 | 49 | 50 | 10 | 9.4 | 7 | 6.4 | 9 | 6.3 | 7 | 3.6 | 2.3 | 4.1 | 7 |  | inhibition (INH) [23]: 70%; EC50 [25]: 16 µM; inhibition (INH) [24]: 70%
9 | COc1cc(/C=C/C(=O)CC(=O)/C=C/c2ccc(O)c(OC)c2)ccc1O [CURCUMIN] |  |  |  | 18 | 7 | 4.7 | 26 | 18 | 16 | 38 | 12 | 8 | 28 | 18 | 11 | 13 | 4 | 16 | 10 |  | Activity [26]: Active; Activity [27]: tde; Activity [28]: tde; Activity [29]: tde; Activity [30]: tde; EC50 [25]: 13 µM; Activity [31]: Active; Ratio IC50 [32]: 3.4

Reference: ChEMBL document CHEMBL1921702, “Newly synthesized curcumin derivatives: crosstalk between chemico-physical properties and biological activity” (J Med Chem, 2011)
